The source made the active and inactive calls. The rule behind the calls is not given here.
Key:
[1] = target: T1, Neuronal acetylcholine receptor subunit alpha-7 (Rattus norvegicus, UniProt Q05941); assay: Displacement of [3H]-methyllycaconitine from alpha7* nAChR in rat brain P2 membranes after 2.5 hrs by liquid scintillation spectrometry; type: cell membranes
[2] = Displacement of [3H]-cytisine from alpha4beta2* nAChR in Wistar rat cerebral cortex membranes after 75 mins; type: cell membranes
Rattus norvegicus = organism: Rattus norvegicus; assay: Selectivity ratio of Ki for alpha7* nAChR in rat brain P2 membranes to Ki for alpha4beta2* nAChR in Wistar rat cerebral cortex membranes; type: cell membranes
[3] = target: Neuronal acetylcholine receptor subunit alpha-7 (Rattus norvegicus) (UniProt Q05941); assay: Displacement of [3H]-methyllycaconitine from alpha7* nAChR in rat brain P2 membranes at 1 uM after 2.5 hrs by liquid scintillation spectrometry relative to control; type: cell membranes
Sequence of Neuronal acetylcholine receptor subunit alpha-7 (Rattus norvegicus) (Q05941 whole entry): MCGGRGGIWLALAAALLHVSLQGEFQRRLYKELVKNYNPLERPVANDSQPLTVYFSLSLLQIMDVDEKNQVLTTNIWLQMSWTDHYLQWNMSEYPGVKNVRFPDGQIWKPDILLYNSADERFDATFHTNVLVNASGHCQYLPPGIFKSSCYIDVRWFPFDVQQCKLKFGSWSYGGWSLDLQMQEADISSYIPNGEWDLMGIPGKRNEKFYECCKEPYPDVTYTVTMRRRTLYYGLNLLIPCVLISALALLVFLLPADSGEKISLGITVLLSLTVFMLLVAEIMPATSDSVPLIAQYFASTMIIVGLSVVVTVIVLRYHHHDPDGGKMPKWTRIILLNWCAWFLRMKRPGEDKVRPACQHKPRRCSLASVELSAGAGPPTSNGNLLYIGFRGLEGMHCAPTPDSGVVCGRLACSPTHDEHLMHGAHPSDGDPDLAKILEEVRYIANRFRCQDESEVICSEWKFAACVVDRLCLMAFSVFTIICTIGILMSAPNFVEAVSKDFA
How it was run: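 [3H]-Methyllycaconitine binding on rat brain minus cortex, striatum and cerebellum […]. Percent inhibition measured at 1 μM compound. Four independent experiments in duplicate.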

[4] = (§1) Agonist activity at nAChR in human SH-SY5Y cells assessed as increase in intracellular Ca2+ levels measured every 2 secs for 3 mins by Fluo4AM-fluorescent dye based assay; type: cell-based; conditions: 0.05 h
How it was run: (§2)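 SH-SY5Y cells (native nAChRs) in DMEM/F12 with 10% FBS were plated at 5000-10000 cells/well and grown 48-72 h. Cells were loaded with Fluo-4 AM (1.824 μM) and probenecid (1.25 mM). Compound was added just before reading; fluorescence at ex/em 485/535 nm. Mean ± SEM of three independent experiments, each with 5-6 measurements.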

SH-SY5Y = assay: as §1; type: cell-based; how it was run: as §2
[5] = target: T1, Neuronal acetylcholine receptor subunit alpha-7; assay: Agonist activity at rat alpha7 nAChR expressed in Xenopus laevis oocytes after 4 to 5 days at -60 mV holding potential by […] assay; type: cell-based
How it was run: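 Two-electrode voltage clamp on defolliculated stage V-VI Xenopus laevis oocytes (collagenase 2 mg/mL, 2 h, 21-24 °C, Ca2+-free Barth's, pH 7.6). Oocytes were injected with 9.2 ng cRNA of human α3+β2 (1:1) or rat α7 plus chaperone NACHO (2:1). Agonist applications were separated by 5 min washout in normal frog Ringer's.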

[6] = target: Neuronal acetylcholine receptor subunit alpha-7 (Homo sapiens, UniProt P36544); assay: Agonist activity at human alpha7 nAChR expressed in mouse Neuro2a cells co-expressing chaperone NACHO assessed as increase in intracellular Ca2+ levels in presence of PNU120596 by calcium flux assay; type: cell-based
Sequence of Neuronal acetylcholine receptor subunit alpha-7 (Homo sapiens, UniProt P36544) (P36544 whole entry): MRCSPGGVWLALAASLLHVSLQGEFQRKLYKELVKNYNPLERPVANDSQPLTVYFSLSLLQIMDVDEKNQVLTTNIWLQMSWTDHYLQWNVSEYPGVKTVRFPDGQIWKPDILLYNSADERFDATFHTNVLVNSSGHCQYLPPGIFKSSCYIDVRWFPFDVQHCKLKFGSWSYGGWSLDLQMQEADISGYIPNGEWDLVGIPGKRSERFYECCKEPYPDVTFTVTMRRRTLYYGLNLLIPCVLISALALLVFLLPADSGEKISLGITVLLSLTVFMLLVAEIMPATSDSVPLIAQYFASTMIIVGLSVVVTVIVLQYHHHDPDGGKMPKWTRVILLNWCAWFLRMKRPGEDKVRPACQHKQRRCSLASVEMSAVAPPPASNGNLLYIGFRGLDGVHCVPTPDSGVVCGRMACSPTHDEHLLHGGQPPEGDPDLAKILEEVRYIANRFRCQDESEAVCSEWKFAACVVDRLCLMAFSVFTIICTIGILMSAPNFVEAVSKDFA

T1 sequence (Q05941 whole entry): as the sequence (Q05941 whole entry) above

Row | SMILES | Ki [1] [nM] | Ki [2] [nM] | Ratio Ki (Rattus norvegicus) | inhibition [3] [%] | EC50 [4] [nM] | Activity (SH-SY5Y) | EC50 [5] [µM] | EC50 [6] [nM]
1 | CN[C@@H]1[C@@H]2CC[C@@H](C2)[C@H]1c1ccc(Cl)nc1 | 116 | 3.12 | 37 |  |  |  |  | 
2 | CN(C)[C@@H]1[C@@H]2CC[C@@H](C2)[C@H]1c1cccnc1 | > 1000 | 59 | > 17 | 8 |  |  |  | 
3 | CN[C@@H]1[C@H]2CC[C@H](C2)[C@H]1c1cccnc1 | > 1000 | 206 |  | 15 |  |  |  | 
4 | CN1CCC[C@H]1c1cccnc1 [NICOTINE] |  | 2.31 |  |  | 22500 |  |  | 
5 | CN[C@@H]1[C@@H]2CC[C@@H](C2)[C@H]1c1cccnc1 | 352 | 10.2 |  |  |  | inactive | > 10 | 2290
6 | N[C@@H]1[C@H]2CC[C@H](C2)[C@H]1c1ccc(Cl)nc1 | 227 | 28 |  |  |  |  |  | 
7 | CN(C)[C@@H]1[C@H]2CC[C@H](C2)[C@H]1c1ccc(Cl)nc1 | > 1000 | 294 |  | 18 |  |  |  | 
8 | CN(C)[C@@H]1[C@H]2CC[C@H](C2)[C@H]1c1cccnc1 | > 1000 | 554 | > 2 | 6 |  |  |  | 
9 | N[C@@H]1[C@@H]2CC[C@@H](C2)[C@H]1c1cccnc1 | 46 | 2.11 |  |  | 1920 |  | 5.98 | 48
10 | N[C@@H]1[C@H]2CC[C@H](C2)[C@H]1c1cccnc1 | > 1000 | 166 |  | 30 |  |  |  | 
11 | CN(C)[C@@H]1[C@@H]2CC[C@@H](C2)[C@H]1c1ccc(Cl)nc1 | > 1000 | 43 |  | 33 |  | inactive | > 10 | 6450
12 | N[C@@H]1[C@@H]2CC[C@@H](C2)[C@H]1c1ccc(Cl)nc1 | 10.5 | 1.31 |  |  | 220 |  | 2.71 | 24

Reference: ChEMBL document CHEMBL4411326 (J Med Chem, 2019)
